Source: ChEMBL document CHEMBL1121447, “Pronounced pharmacological differences arising from minor structural changes in conformationally defined amphetamine analogues. Comparative evaluation of endo- and exo-2-amino- and endo- and exo-2-(methylamino)benzobicyclo[2.2.1]heptene and -benzobicylco[2.2.2]octene analogues. Conformationally …” (J Med Chem, 1980)
pEC50, pIC50: −log10 of the molar value.

Experiments:
Format in all cases: functional, organism-based
[1] = species on record: Rattus norvegicus; assay: Effective concentration was measured for the release of accumulated [3H]dopamine from chopped striatum of rat
How it was run: (§1)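 Chopped rat cortex (NE) or corpus striatum (DA) from untreated rats loaded with 10^-6 M [3H]NE or [3H]dopamine, then washed. Exposed to drug (10^-7 to 10^-3 M) for 30 min, then centrifuged. Amines separated from deaminated metabolites on Dowex 50 Na+ and counted by scintillation with recovery correction. Release = % of total label found in medium. EC50 = half-maximal concentration; 3-4 experiments.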

[2] = species on record: Rattus norvegicus; assay: Inhibitory concentration against uptake of [3H]NE into chopped cerebral cortical tissue from rat brain
How it was run: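 Chopped rat cerebral cortex preincubated 10 min at 37 °C in physiological salt solution (95% O2-5% CO2) with drug at 10^-8 to 10^-3 M. [3H]NE then added to 10^-7 M final. Uptake stopped by centrifugation. Tissue ethanol extract and medium counted by scintillation. Inhibition taken as % of control; 3-4 experiments.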

[3] = species on record: Rattus norvegicus; assay: Effective concentration was measured for the release of accumulated [3H]NE from chopped cortex of rat; how it was run: as §1

N[C@H]1CC2C[C@@H]1c1ccccc12
pEC50 ([1]; Rattus norvegicus): 3.10 | pIC50 ([2]; Rattus norvegicus, Brain): 4.00 | pEC50 ([3]; Rattus norvegicus): 3.20

N[C@@H]1CC2C[C@@H]1c1ccccc12
pEC50 ([1]; Rattus norvegicus): 3.73 | pIC50 ([2]; Rattus norvegicus, Brain): 5.96 | pEC50 ([3]; Rattus norvegicus): 4.80

NC1CC2CCC1c1ccccc12 (stereo in doubt; 1a)
pEC50 [1]: 3.72 | pIC50 [2]: 6.10 | pEC50 [3]: 3.83

CNC1CC2CCC1c1ccccc12 (stereo in doubt; 1b)
pEC50 [1]: 3.73 | pIC50 [2]: 6.10 | pEC50 [3]: 3.75

NC1CC2CCC1c1ccccc12 (stereo in doubt; 2a)
pEC50 [1]: 3.17 | pIC50 [2]: 4.41 | pEC50 [3]: 3.00

CNC1CC2CCC1c1ccccc12 (stereo in doubt; 2b)
pEC50 [1]: < 3.00 | pIC50 [2]: 4.32 | pEC50 [3]: < 3.00

CNC1CC2CC1c1ccccc12 (stereo in doubt; 3b)
pEC50 [1]: 3.57 | pIC50 [2]: 5.74 | pEC50 [3]: 3.35

CNC1CC2CC1c1ccccc12 (stereo in doubt; 4b)
pEC50 [1]: < 3.00 | pIC50 [2]: 3.43 | pEC50 [3]: < 3.00

C[C@H](N)Cc1ccccc1 [DEXTROAMPHETAMINE]
pEC50 ([1]; Rattus norvegicus): 4.96 | pIC50 ([2]; Rattus norvegicus, Brain): 6.70 | pEC50 ([3]; Rattus norvegicus): 6.10

C[C@@H](N)Cc1ccccc1 [LEVAMFETAMINE]
pEC50 ([1]; Rattus norvegicus): 4.21 | pIC50 ([2]; Rattus norvegicus, Brain): 6.30 | pEC50 ([3]; Rattus norvegicus): 5.77
